Calls of active or inactive are those of the source. No cut-off for these calls is given here. Starred links: 1 amine or outer side, 2 acyl side, 3 side chain; linkers in the order of their positions; H or OH if unused. Residues, ends and D or L forms follow the SMILES beside them. *: point of attachment. Piperazinyl(4-RhodamineB) = CCN(CC)c1ccc2c(-c3ccccc3C(=O)N3CCN(*)CC3)c3ccc(=[N+](CC)CC)cc-3oc2c1; Suc = O=C(CCC(=O)[*:2])[*:1]
Key:
HT-22 [1] = test: Cytotoxicity against mouse HT22 cells after 24 hrs in presence of lysosomal protease inhibitor ammonium chloride by MTT assay; assay type: functional, cell-based
HeLa = test: Cytotoxicity against human HeLa cells after 24 hrs by MTT assay; assay type: functional
In short: (§1)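 Cells grown at 37 °C with 5% CO2 and treated at about 50–70% confluence in serum-free medium for 24 h. Viability read by MTT and expressed as a percentage of untreated cells. Run in triplicate in at least three independent trials, reported as mean ± standard deviation.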

HT-22 [2] = test: Cytotoxicity against mouse HT22 cells after 24 hrs in presence of lysosomal protease inhibitor leupeptin by MTT assay; assay type: functional, cell-based
HT-22 [3] = test: Induction of cell death in mouse HT22 cells at 7.5 uM after 3 hrs by thioflavin S/DAPI/propidium iodide staining based fluorescence microscopic analysis; assay type: functional
In short: (§2)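 Cells were given vehicle or 7.5 μM peptide for 3 h and stained live with 20 μg mL−1 propidium iodide for 10 min. They were then PBS-washed, fixed in 4% PFA, stained with 0.005% ThS for 10 min, ethanol-washed, counterstained with DAPI and imaged by fluorescence microscopy.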

HT-22 [4] = test: Aggregation property of the compound in mouse HT22 cells assessed as intracellular amyloid formation by thioflavin S/DAPI staining based fluorescence microscopic analysis; assay type: ADME, cell-based
In short: (§3)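 Cells treated with vehicle or 15 μM peptide for 1 h, fixed in 4% PFA for 20 min, stained with 0.005% (w/v) ThS in water for 10 min, washed three times with absolute ethanol, counterstained with DAPI, and imaged by epifluorescence microscopy.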

HT-22 [5] = test: Cytotoxicity against mouse HT22 cells after 24 hrs in presence of lysosomal protease inhibitor bafilomycin A1 by MTT assay; assay type: functional, cell-based
MDA-MB-231 = test: Cytotoxicity against human MDA-MB-231 cells after 24 hrs by MTT assay; assay type: functional; conditions: for EC50: MDA-MB-231, 24 h, read-out: ED50 (the source's name)
In short: (§4)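 Per well of a 48-well plate, 1.5 × 10^4 cells were seeded in medium with 10% FBS and grown for at least 24 h, then treated at about 50–60% confluence for 24 h. MTT was added for the final 3 h at 37 °C in the dark. Formazan was dissolved in DMSO and read at 595 nm, as % of untreated cells. Triplicate wells, at least three independent trials.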

MCF-10A = test: Cytotoxicity against human MCF10A cells after 24 hrs by MTT assay; assay type: cell-based; in short: as §4
HEK293 = test: Cytotoxicity against HEK293 cells after 24 hrs by MTT assay; assay type: cell-based; conditions: human, hek293, 24 h; in short: as §1
HT-22 [6] = test: Aggregation property of the compound in mouse HT22 cells assessed as intracellular amyloid formation at 15 uM after 1 hr by thioflavin S/DAPI staining based fluorescence microscopic analysis; assay type: ADME, cell-based; conditions: ht-22, 1 h; in short: as §3
HT-22 [7] = test: Induction of cell death in mouse HT22 cells by thioflavin S/DAPI/propidium iodide staining based fluorescence microscopic analysis; assay type: functional; in short: as §2
[8] = Drug localization in cytosol of mouse Rh-Dextran-labelled HT22 cells at 7.5 uM after 2.5 hrs using fluorescent-labelled peptide by confocal microscopic analysis; assay type: ADME, subcellular, HT-22
HT-22 [9] = test: Induction of endosomal/lysosomal membrane permeabilization in mouse HT22 cells at 15 uM measured after 1 hr by acridine orange dye based fluorescence microscopic analysis; assay type: functional
[10] = Drug localization in cytosol of mouse HT22 cells assessed as punctate formation after 3 hrs by DAPI staining based fluorescence microscopic analysis; assay type: ADME, subcellular, HT-22
In short: (§5)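 Rhodamine-labelled peptide (3.5 μM) was given for 3 h at 37 °C. Cells were washed with DMEM and PBS, fixed in 4% PFA for 20 min, nuclei stained with DAPI, and imaged by epifluorescence with 40× air or 60× oil objectives.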

[11] = Drug uptake in mouse HT22 cells at 3.5 uM up to 3 hrs by DAPI staining based fluorescence microscopic analysis; assay type: ADME, cell-based; conditions: ht-22, 3 h
In short: (§6)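 HT-22 cells were incubated with 3.5 μM rhodamine-labelled peptide for 30 min, 3 h, 6 h and 24 h at 37 °C, then fixed in 4% PFA with DAPI nuclear stain. Per-cell fluorescence was taken as integrated density after background correction.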

[12] = Drug localization in nucleus of HEK293 cells assessed as punctate formation after 3 hrs by DAPI staining based fluorescence microscopic analysis; assay type: ADME, subcellular; conditions: human, hek293, 3 h; in short: as §5
[13] = Drug uptake in mouse HT22 cells at 3.5 uM after 6 to 24 hrs by DAPI staining based fluorescence microscopic analysis; assay type: ADME, cell-based; conditions: ht-22, 3.5 µM; in short: as §6
[14] = Drug localization in cytosol of HEK293 cells assessed as punctate formation after 3 hrs by DAPI staining based fluorescence microscopic analysis; assay type: ADME, subcellular; conditions: human; in short: as §5
[15] = Drug localization in late endosomes/lysosomes of mouse Rh-Dextran-labelled HT22 cells at 7.5 uM after 2.5 hrs using fluorescent-labelled peptide by confocal microscopic analysis; assay type: ADME, subcellular, Late endosome/lysosome; conditions: ht-22, 2.5 h
[16] = Drug localization in cytosol of human HeLa cells assessed as punctate formation after 3 hrs by DAPI staining based fluorescence microscopic analysis; assay type: ADME, subcellular; in short: as §5
[17] = Drug localization in nucleus of human HeLa cells assessed as punctate formation after 3 hrs by DAPI staining based fluorescence microscopic analysis; assay type: ADME, subcellular; in short: as §5
[18] = Drug localization in nucleus of mouse HT22 cells assessed as punctate formation after 3 hrs by DAPI staining based fluorescence microscopic analysis; assay type: ADME, subcellular; conditions: ht-22, 3 h; in short: as §5

Activity (HT-22 [6]) | Compound | Activity (HT-22 [1]) | Activity (HT-22 [2]) | Activity (HT-22 [5]) | EC50 (MDA-MB-231) | Activity (MCF-10A) | Activity (HeLa) | other results
 | Ac-LAVLFLRRRRRRRRR-NH2 | Active | Active | Active | 20 µM | Non-Toxic |  | EC50 (HeLa; read-out: ED50 (the source's name)): 3 µM; Activity (HT-22 [3]): Active; Activity (HT-22 [4]): Active
Active | Ac-VQIVYKRRRRRRRRR-NH2 | inactive | inactive | inactive | 5 µM | Non-Toxic | Active | Activity (HEK293): Non-Toxic; Activity (HT-22 [7]): Active; Drug uptake [8]: Active; Activity (HT-22 [9]): Active
 | Ac-LAVLFL-NH2 |  |  |  |  |  | Active | 
Not Active | Ac-VQIVKKRRRRRRRRR-NH2 |  |  |  |  |  | Active | 
 | CC[C@H](C)[C@H](NC(=O)[C@H](CCC(N)=O)NC(=O)[C@@H](NC(=O)CCC(=O)N1CCN(C(=O)c2ccccc2-c2c3ccc(=[N+](CC)CC)cc-3oc3cc(N(CC)CC)ccc23)CC1)C(C)C)C(=O)N[C@H](C(=O)N[C@@H](Cc1ccc(O)cc1)C(=O)N[C@@H](CCCCN)C(=O)N[C@@H](CCCNC(=N)N)C(=O)N[C@@H](CCCNC(=N)N)C(=O)N[C@@H](CCCNC(=N)N)C(=O)N[C@@H](CCCNC(=N)N)C(=O)N[C@@H](CCCNC(=N)N)C(=O)N[C@@H](CCCNC(=N)N)C(=O)N[C@@H](CCCNC(=N)N)C(=O)N[C@@H](CCCNC(=N)N)C(=O)N[C@@H](CCCNC(=N)N)C(N)=O)C(C)C.[Cl-] ({Piperazinyl(4-RhodamineB)-Suc}-VQIVYKRRRRRRRRR-NH2) |  |  |  |  |  |  | Drug uptake [10]: Active; Drug uptake [11]: Active; Drug uptake [12]: Active; Drug uptake [13]: Not Active; Drug uptake [14]: Active; Drug uptake [15]: Active; Drug uptake [16]: Active; Drug uptake [17]: Active; Drug uptake [18]: Active
Not Active | Ac-VQIVYK-NH2 |  |  |  |  | Non-Toxic | Active | Activity (MDA-MB-231): inactive

Reference: ChEMBL document CHEMBL4325821, “Novel cell-penetrating-amyloid peptide conjugates preferentially kill cancer cells” (Medchemcomm, 2018)
